Active and inactive are the calls of the source.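 The calls were made as follows, unless noted: active = inhibition above 20% together with a positive visual image hit; inconclusive = visual image hit but inhibition not above 20%; inactive = no visual image hit.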
Columns and labels:
[1] = inhibitors of TNFa-induced NFkB p65 translocation, primary screen, imaging, HUVEC, MLSMR starter and 10KST1 sets (AID 438); details: HUVEC TNFa-induced p65 nuclear translocation; cell count: measured here: nuclei count (cytotoxicity indicator), at 2.08 µM; inhibition: at 2 µM, stronger effect = higher value, 0% TNFa-plus-vehicle, 100% no-TNFa wells;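 also: compound added about 3h40 before a 20 min TNFalpha stimulation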;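 as to inhibition: signal is the nuclear over cytoplasmic p65 intensity ratio per well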
[2] = inhibitors of E-selectin induction by TNFa, primary screen, imaging, HUVEC, immunofluorescence, MLSMR starter and 10KST1 sets (AID 487;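 active = visually confirmed hit in the image check and inhibition above 20%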;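 as to inhibition: signal is fraction of cell area covered by stained E-selectin grains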;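 as to nuclei count: 100% = median nuclei count of all wells on the same plate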); details: HUVEC TNFalpha-induced E-selectin immunofluorescence imaging, at 2 µM; inhibition: stronger effect = higher value; nuclei count: measured here: cell number, toxicity
[3] = DUSP6 inhibitors restoring Erk phosphorylation by chemical complementation, primary imaging in DUSP6-transfected HeLa (AID 609;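 active = compounds giving at least 50% inhibition in the cell-based MKP-3 phosphatase rescue imaging test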;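 as to inhibition: phospho-Erk level distribution per well compared with pooled transfected vehicle control wells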); details: HeLa MKP-3 transfected, phospho-Erk imaging KS statistic, at 10 µM, cells stimulated with TPA for 15 min
[4] = target: Dual specificity protein phosphatase 6 (Homo sapiens) (UniProt Q16828); test: as above; details: HeLa MKP-3 transfected, phospho-Erk imaging KS statistic; at 10 µM; stronger effect = higher value; cells stimulated with TPA for 15 min
[5] = target: Voltage-gated potassium channel subunit beta-2 (Rattus norvegicus) (UniProt P62483); test: KvBeta enzyme negative modulators, primary screen, biochemical, NADPH fluorescence (AID 622;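 active = fluorescence slope higher than the sample average by over 3 SD, cut at about -0.22 in these data, passing the limit was not always enough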;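 also: slope of raw intensity against log time taken from 70 to 1610 s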); details: recombinant KvBeta, 4-cyanobenzaldehyde reduction, at 10 µM, stronger effect = higher value
[6] = target: Voltage-gated potassium channel subunit beta-2 (Rattus norvegicus) (UniProt P62483); test: KvBeta positive modulators, primary screen, biochemical, NADPH fluorescence (AID 623;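 active = NADPH fluorescence slope more negative than the mean of all samples by about 3 SD, 99.7% confidence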;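 also: fluorescence intensity change per second fitted from 20 to 320 s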); details: Recombinant KvBeta, NADPH fluorescence decrease slope, 10 min; at 10 µM; stronger effect = lower value
[7] = target: Muscarinic acetylcholine receptor M4 (Homo sapiens) (UniProt P08173); test: compounds altering M4/GIRK thallium flux, either direction, primary screen, M4 allosteric agonist project, cell-based, HEK293 M4/GIRK, BTC-AM (AID 625;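 active = fluorescence slope after compound addition differing from the mean of all tested samples at 99.7% confidence, mostly higher but some lower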;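 also: thallium influx through GIRK channels coupled to M4 in HEK293 cells with BTC-AM dye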); details: at 10 µM, actives lie on both sides
How it was run: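 System: HEK293 cells with M4 receptor and GIRK channels | Incubation: Cells overnight at 37 °C, BTC-AM loading 1 h, reads 2 min total | Technique: Kinetic BTC-AM fluorescence sampled at 1 Hz, 10 s pre-addition baseline | Measure: Post-addition slope, 15–24 s, of baseline-normalized fluorescence | Control set: Carbachol positive, DMSO negative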

[8] = inhibitors of larval lipid processing in zebrafish, primary screen, whole organism, PED6 fluorescence, gall bladder and intestine (AID 686;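 active = a full or partial loss of lipid-probe fluorescence in the fish gall bladder, intestine or both, judged by eye; inactive = no fluorescence loss, or compound toxic to the fish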;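 also: larvae 5 to 7 days old with five fish per well; signal comes from phospholipase A2 cleavage of quenched PED6 carried via bile; overnight exposure to compound and PED6 before scoring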); details: Zebrafish larvae PED6 lipid processing, fluorescence scoring; screened at 20 µM (by protocol)
How it was run: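 Test system – live zebrafish larvae aged 5-7 days, whole organism · Buffer or medium – E3 fish medium · Reagent – quenched phospholipase substrate PED6, 100 nM final, ingested by larvae · Doses – 20 µM single dose · Incubation – overnight compound and PED6 incubation · Technique – visual fluorescence microscopy scoring of gall bladder, gut · Read-out basis – visual per-well fluorescence inhibition score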

[9] = inhibitors of Chlamydomonas gravitaxis, primary screen, whole organism, Chlamydomonas reinhardtii, WT vs cilia-less mutant, absorbance, 96-well (AID 463189;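 active = inhibition at or above 50% relative to wild type and mutant plate controls; inactive = inhibition below 50%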;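 also: 0% = wild type cc124 cells in DMSO and 100% = ciliumless bld1 mutant cells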); details: OD600 absorbance, 2 days, at 10 µM, stronger effect = higher value
[10] = measured here: cell density z-score
[11] = measured here: nuclear c-Myc green intensity z-score
[12] = measured here: nuclear pErk red intensity z-score, stronger effect = higher value

Chain of Voltage-gated potassium channel subunit beta-2 (Rattus norvegicus) (P62483 whole entry, looked up): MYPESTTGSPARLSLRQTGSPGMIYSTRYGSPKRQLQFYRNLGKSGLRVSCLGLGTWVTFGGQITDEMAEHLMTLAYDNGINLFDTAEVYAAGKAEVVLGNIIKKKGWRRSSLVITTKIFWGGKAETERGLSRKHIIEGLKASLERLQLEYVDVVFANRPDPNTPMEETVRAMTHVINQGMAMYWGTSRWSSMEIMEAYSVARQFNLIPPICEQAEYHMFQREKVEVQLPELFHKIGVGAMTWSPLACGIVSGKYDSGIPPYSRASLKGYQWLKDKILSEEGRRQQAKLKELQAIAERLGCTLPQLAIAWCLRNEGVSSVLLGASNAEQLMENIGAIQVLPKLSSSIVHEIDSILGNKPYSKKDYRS
Chain of Dual specificity protein phosphatase 6 (Homo sapiens) (Q16828 whole entry, looked up): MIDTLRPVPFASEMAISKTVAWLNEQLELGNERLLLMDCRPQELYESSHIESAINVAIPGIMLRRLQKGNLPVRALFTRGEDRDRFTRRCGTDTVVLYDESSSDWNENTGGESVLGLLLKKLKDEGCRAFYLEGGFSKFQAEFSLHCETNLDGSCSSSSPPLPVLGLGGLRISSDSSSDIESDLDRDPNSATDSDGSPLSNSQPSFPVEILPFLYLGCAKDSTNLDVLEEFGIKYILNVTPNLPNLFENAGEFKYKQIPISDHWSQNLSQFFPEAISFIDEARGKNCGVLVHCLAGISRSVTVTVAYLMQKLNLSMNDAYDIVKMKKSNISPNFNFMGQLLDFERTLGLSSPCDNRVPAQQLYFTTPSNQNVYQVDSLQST
Chain of Muscarinic acetylcholine receptor M4 (Homo sapiens) (P08173 whole entry, looked up): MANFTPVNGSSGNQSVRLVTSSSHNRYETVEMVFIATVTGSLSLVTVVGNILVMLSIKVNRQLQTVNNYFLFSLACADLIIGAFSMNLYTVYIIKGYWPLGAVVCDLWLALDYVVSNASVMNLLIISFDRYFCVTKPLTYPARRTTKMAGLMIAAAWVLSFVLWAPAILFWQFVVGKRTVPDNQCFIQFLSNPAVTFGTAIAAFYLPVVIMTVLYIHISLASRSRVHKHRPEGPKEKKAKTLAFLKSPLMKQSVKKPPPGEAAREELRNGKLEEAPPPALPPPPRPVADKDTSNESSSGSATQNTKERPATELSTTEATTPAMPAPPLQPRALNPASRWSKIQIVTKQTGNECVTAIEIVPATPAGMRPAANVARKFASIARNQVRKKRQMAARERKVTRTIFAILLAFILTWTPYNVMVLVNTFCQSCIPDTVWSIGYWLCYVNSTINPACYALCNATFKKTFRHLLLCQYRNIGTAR

Row | SMILES | cell count [1] | inhibition [1] | inhibition [2] | nuclei count [2] [%] | z-score [3, 10] | z-score [3, 11] | z-score [3, 12] | inhibition [4] | fluorescence slope [5] | NADPH fluorescence slope [6] | fluorescence slope [7] | outcome [8] | inhibition [9]
1 | Cc1cc(C)n(-c2ncnc3sc(C)c(C)c23)n1 | 577 | -0.8% (inactive) | -64.7% (inactive) | 157 | 0.455 | 0.0261 | 1.38 | 19.8% (inactive) | -0.293 (inactive) | -3.5e-05 (inactive) | 0.00669 (inactive) | inactive | -1.64% (inactive)
2 | C=CCOc1nc2c(c(=O)n(Cc3ccc(Cl)cc3)c(=O)n2C)n1C | 534 | -5.1% (inactive) | 22.1% (inactive) | 170 | -0.487 | 1.21 | 0.796 | -9.91% (inactive) | -0.414 (inactive) | -5.4e-05 (inactive) | 0.00453 (inactive) | inactive | -3.62% (inactive)
3 | Cc1ccc(C(=O)C2=C(O)C(=O)N(CCN3CCOCC3)C2c2ccccn2)o1 (configuration not stated) | 403 | 1.7% (inactive) | -75.7% (inactive) | 147 | -0.208 | -0.969 | -0.257 | -0.608% (inactive) | -0.474 (inactive) | -0.0001 (inactive) | 0.00402 (inactive) | inactive | -7.55% (inactive)
4 | COc1ccc2nc(SCC(=O)O)nc(C)c2c1 | 472 | -2.5% (inactive) | -119% (inactive) | 167 | -1.34 | -1.35 | 0.21 | -2.29% (inactive) | -0.447 (inactive) | -4.9e-05 (inactive) | 0.00491 (inactive) | inactive | 25.2% (inactive)
5 | COC(=O)CC1=C(C(=O)OC)C(c2cccc(OCC(N)=O)c2)C(C#N)=C(N)O1 (configuration not stated) | 723 | -1% (inactive) | -67.7% (inactive) | 186 | -1.4 | 0.109 | 1.84 | 27.5% (inactive) | -0.432 (inactive) | -7e-05 (inactive) | 0.00612 (inactive) | inactive | 12% (inactive)
6 | CCCCSc1nnc(-c2ccc(NC(C)=O)cc2)n1C | 622 | -5.3% (inactive) | 21.1% (inactive) | 166 | -0.239 | 0.0535 | 0.233 | -13.3% (inactive) | -0.461 (inactive) | -3e-05 (inactive) | 0.00598 (inactive) | inactive | -9.33% (inactive)
7 | O=C(COc1ccc(Cl)cc1)Nc1ccccc1CO | 590 | -0.5% (inactive) | -9.8% (inactive) | 120 | 1.01 | 0.534 | -0.247 | 5.42% (inactive) | -0.435 (inactive) | -0.000143 (inactive) | 0.00526 (inactive) | inactive | -8.26% (inactive)
8 | CCOC(=O)CSc1nc(-c2ccc3c(c2)OCO3)ccc1C#N | 676 | 4.9% (inactive) | 5.4% (inactive) | 120 | -0.127 | -1.03 | 0.898 | -2.91% (inactive) | -0.199 (inactive) | -8.6e-07 (inactive) | 0.00583 (inactive) | inactive | -3.42% (inactive)
9 | Cc1ccc(N2C(=O)CC3(CC4C=CC3C4)C2=O)cc1 (configuration not stated) | 637 | 6.2% (inactive) | -47.9% (inactive) | 115 | 1.62 | -0.359 | -0.765 | -2.09% (inactive) | -0.414 (inactive) | -3.6e-05 (inactive) | 0.00482 (inactive) | inactive | -4.98% (inactive)
10 | CCCn1c(SCC(N)=O)nc2c(c1=O)C1(CCCC1)Cc1ccccc1-2 | 555 | -8% (inactive) | 20.3% (inactive) | 170 | 0.28 | 0.545 | 0.00156 | 1.98% (inactive) | -0.386 (inactive) | -5.2e-05 (inactive) | 0.00485 (inactive) | inactive | -1.68% (inactive)
11 | CC(C)Cc1[nH]c(=O)c(C#N)c2c1COC(C)(C)C2 | 568 | -11.1% (inactive) | -69.9% (inactive) | 141 | 0.028 | -0.951 | -0.389 | -13.3% (inactive) | -0.43 (inactive) | -5.3e-05 (inactive) | 0.00369 (inactive) | inactive | 23.1% (inactive)
12 | CCOC(=O)C1CCN(c2ncnc3c2cnn3-c2ccc(OC)cc2)CC1 | 680 | -2.1% (inactive) | -138% (inactive) | 191 | 0.032 | -0.586 | 0.421 | 13.4% (inactive) | -0.405 (inactive) | -3.9e-05 (inactive) | 0.00612 (inactive) | inactive | -3.46% (inactive)
13 | CCOc1ccc(N=C(NC#N)SCC(=O)NC2CC2)cc1 | 613 | -1.5% (inactive) | -40.6% (inactive) | 161 | 0.193 | 0.708 | 0.295 | -2.29% (inactive) | -0.491 (inactive) | -4.8e-05 (inactive) | 0.00628 (inactive) | inactive | -3.68% (inactive)
14 | OCCN=C(c1ccccc1)C12CN3CN(CN(C3)C1)C2 | 568 | -5.7% (inactive) | -133% (inactive) | 150 | 0.238 | -2.23 | 0.262 | 15.4% (inactive) | -0.48 (inactive) | -2.2e-05 (inactive) | 0.0051 (inactive) | inactive | 7.41% (inactive)

Reference: PubChem BioAssay
